The full list was thinned out, with hits kept by preference.
Yeast life ext = compounds extending yeast replicative lifespan, primary screen, S. cerevisiae, OD615; S. cerevisiae growth with nicotinamide; deaD strain in restrictive glucose medium; inhibition of the nicotinamide effect, % at 10 µM; 130,000 tested, 0.68% active; AID 775, 2007;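 active = inhibition above a set limit, placed 3 SD over the median of all compounds, cut at about 26% in these data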;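 note: 0% = nicotinamide-treated wells and 100% = cells grown without nicotinamide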
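Assay system: DeaD-strain S. cerevisiae. Medium: CSMM-D glucose medium, restrictive. Reagent: nicotinamide, 1.5 mM, co-present with compound. Compound: 10 µM single point, 0.25% DMSO. Schedule: culture preincubation 4 h, compound exposure 48 h, both 30 °C. Detection: absorbance at 615 nm.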
PostGolgi ctrl = growth inhibition of yeast control strain, primary screen, counter-screen for post-Golgi transport modulator project. AID 738, 2007. 98,000 tested, 5% active. inhibition, % at 10 µM. efflux-deficient yeast background strain, growth absorbance A615, 16 h
PostGolgi yeast = phenotypic screen on post-Golgi transport, primary screen; post-Golgi transport phenotypic cell assay; inhibition, % at 10 µM; 98,000 tested, 0.9% active; AID 739, 2007;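 note: yeast cells grown in 1536-well plates; yeast grown about 18 h at 30C before absorbance read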
Yeast growth inh = growth inhibitors of yeast BB579 in restrictive medium, primary screen, yeast lifespan-shortening project, S. cerevisiae. OD615, 48 h. 140,000 tested, 0.51% active. inhibition, % at 10 µM. AID 804, 2007;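 active = inhibition above a set limit, 3 SD over the mean compound inhibition, cut at about 44% in these data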
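System: DeaD yeast strain BB579; buffer or medium: CSMM-D dextrose restrictive medium; technique: OD at 615 nm; schedule: 4 h cell preincubation, 48 h compound exposure, 30 °C humidified; doses: single 10 µM dose; controls: amphotericin B 10 µg/mL, positive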
Numbers without * were called inactive. Cut-off read from the data, not from the text of the source, unless noted: active = inhibition above about 30%; inactive = the rest.

What do the screens show for `CCc1cc2cc(C)cc(C)c2nc1SCC(=O)NNC(=O)c1ccco1`?
Yeast life ext: -4; Yeast growth inh: -11

How did CCCCCCc1ccc(-c2ncc(N)cn2)cc1 do in these assays?
Yeast life ext: -31; PostGolgi ctrl: 32*; PostGolgi yeast: -1; Yeast growth inh: 97*

What do the screens show for `COc1ccc(-c2onc(C)c2-c2ccc(C(=O)OC(C)C)o2)c(O)c1`?
Yeast life ext: -11; PostGolgi ctrl: 37*; PostGolgi yeast: 0; Yeast growth inh: -25

Results for CCN(CC)S(=O)(=O)c1ccc(NC2CCCc3ccccc32)nc1 (configuration not stated) ?
Yeast life ext: -2; PostGolgi ctrl: 48*; PostGolgi yeast: 4; Yeast growth inh: -11

What do the screens show for `CCOC(=O)C1C(=O)CC(C)(O)C(C(=O)OCC)C1c1ccco1` (configuration not stated)?
Yeast life ext: -6; PostGolgi ctrl: 2; PostGolgi yeast: 17; Yeast growth inh: -34

Results for CC(C)C(c1nnnn1C1CCCC1)N1CCCCC1 (configuration not stated) ?
Yeast life ext: 1; PostGolgi ctrl: 6; PostGolgi yeast: 2; Yeast growth inh: 7

What do the screens show for `COc1ccc(C2CC23N=C(c2ccccc2)OC3=O)cc1` (configuration not stated)?
Yeast life ext: 45*; Yeast growth inh: -14

Results for C=CCOC(=O)C1=C(C)NC(SCC)=C(C#N)C1c1ccc(Cl)cc1 (configuration not stated) ?
Yeast life ext: 5; PostGolgi ctrl: 55*; PostGolgi yeast: 6; Yeast growth inh: -44

Results for COc1ccc(C)cc1NC(=O)Nc1ccccc1 ?
Yeast life ext: -21; PostGolgi ctrl: 10; PostGolgi yeast: 0; Yeast growth inh: -37

What do the screens show for `COc1cccc(C(=O)Oc2cc(N)n(S(=O)(=O)c3ccc(C)cc3)n2)c1OC`?
Yeast life ext: 68*; PostGolgi ctrl: 2; PostGolgi yeast: -7; Yeast growth inh: -37

Results for CCOc1ccccc1Oc1c(C)oc2c(CN3CCN(C)CC3)c(O)ccc2c1=O ?
Yeast life ext: -18; PostGolgi ctrl: 0; PostGolgi yeast: -6; Yeast growth inh: -20

What do the screens show for `COc1ccc(S(=O)(=O)N2CCC(C(=O)NCCc3ccc4c(c3)OCO4)CC2)cc1`?
Yeast life ext: -16; PostGolgi ctrl: 39*; PostGolgi yeast: 1; Yeast growth inh: -28

Results for COc1cccc(-c2csc(N3CCN(S(=O)(=O)c4ccc(F)cc4)CC3)n2)c1 ?
Yeast life ext: -5; PostGolgi ctrl: 37*; PostGolgi yeast: -1; Yeast growth inh: -3

Results for CC(=O)N1CCN=C1SCc1cccc(C(F)(F)F)c1 ?
Yeast life ext: -8; PostGolgi ctrl: 5; PostGolgi yeast: 1; Yeast growth inh: -22

How did CCC(CC)C(=O)Nc1cc(C)c2c(=O)oc3ccccc3c2n1 do in these assays?
Yeast life ext: -11; PostGolgi ctrl: 34*; PostGolgi yeast: 29; Yeast growth inh: 4

What do the screens show for `Cc1cccc(N2CCN(C(=O)COc3cc(=O)n(C)c4ccccc34)CC2)c1C`?
Yeast life ext: -28; PostGolgi ctrl: 14; PostGolgi yeast: 1; Yeast growth inh: -25

What do the screens show for `COc1cc(OC)cc(C(=O)NCC(=O)N2CCC(C)CC2)c1`?
Yeast life ext: -19; PostGolgi ctrl: 0; PostGolgi yeast: 5; Yeast growth inh: -25

Results for COC(=O)C1=C(C)N(C)C(C)=C(C(=O)OC)C1c1ccncc1 ?
Yeast life ext: 15; PostGolgi ctrl: 12; PostGolgi yeast: 2; Yeast growth inh: -41

What do the screens show for `COc1cc2c(cc1NC(=O)CSc1nnc(Cc3cccs3)n1Cc1ccco1)oc1ccccc12`?
Yeast life ext: -24; PostGolgi ctrl: 33*; PostGolgi yeast: 1; Yeast growth inh: -33

What do the screens show for `O=C(Nc1ccc(N2CCN(Cc3ccccc3)CC2)cc1)c1ncn[nH]1`?
Yeast life ext: -20; PostGolgi ctrl: 31*; PostGolgi yeast: -2; Yeast growth inh: 9

Results for COc1ccc(/C=N/NC(=O)c2sccc2OCc2ccc(F)cc2)cc1OC ?
Yeast life ext: -11; PostGolgi ctrl: -5; PostGolgi yeast: 3; Yeast growth inh: -16

Results for CCCC1CCc2c(sc(N)c2C(N)=O)C1 (configuration not stated) ?
Yeast life ext: 1; PostGolgi ctrl: 8; PostGolgi yeast: 31*; Yeast growth inh: -90

What do the screens show for `Cc1cccc2cc(-c3nc4c(C)cccn4c3NCc3ccco3)c(=O)[nH]c12`?
Yeast life ext: -9; PostGolgi ctrl: 56*; PostGolgi yeast: 44*; Yeast growth inh: 6

How did O=C(Cn1nnc(-c2ccc(Cl)cc2)n1)NC1CC2CCC1C2 (configuration not stated) do in these assays?
Yeast life ext: -12; PostGolgi ctrl: 15; PostGolgi yeast: 37*; Yeast growth inh: -10

What do the screens show for `c1ccc2c(c1)ncn2CCN1CCCCC1`?
Yeast growth inh: -10

How did CCCN1CCN(CCCNC(=S)Nc2ccc(OC)cc2)CC1 do in these assays?
Yeast life ext: 2; Yeast growth inh: 5

How did COc1cccc(N2CCN(c3ncnc4c3cnn4-c3ccc(C)cc3C)CC2)c1 do in these assays?
Yeast life ext: -7; PostGolgi ctrl: 46*; PostGolgi yeast: 3; Yeast growth inh: -38

What do the screens show for `COc1cccc2sc(Nc3nc(-c4ccccn4)cs3)nc12`?
Yeast life ext: -4; PostGolgi ctrl: 87*; PostGolgi yeast: 98*; Yeast growth inh: 88*

Results for N#CC1=C(N)SC(N)=C(C#N)C1c1cccc(O)c1 ?
Yeast life ext: -17; PostGolgi ctrl: 15; PostGolgi yeast: -18; Yeast growth inh: -5

How did O=[N+]([O-])c1ccc(/C=N/n2cnc3ccccc32)s1 do in these assays?
Yeast life ext: -8; Yeast growth inh: 21

What do the screens show for `O=C(c1ccc(-c2cc3ccccc3oc2=O)cc1)N1CCN(c2ccc(Cl)cc2[N+](=O)[O-])CC1`?
Yeast life ext: -3; Yeast growth inh: -51

How did O=C1c2cnc3nc(SCc4cccc(Cl)c4)nn3c2CC2c3ccccc3CCN12 (configuration not stated) do in these assays?
Yeast life ext: -2; PostGolgi ctrl: 42*; PostGolgi yeast: 16; Yeast growth inh: -18

What do the screens show for `CCOC(=O)/C(C#N)=C(C)/C=C1\Sc2ccccc2N1CC`?
Yeast life ext: 0; Yeast growth inh: -49

Results for CCCc1nnc(SCC(=O)N2CCCCC2)n1CCCOC ?
Yeast life ext: -22; PostGolgi ctrl: 3; PostGolgi yeast: 0; Yeast growth inh: -27

What do the screens show for `O=C(Cc1ccccc1)NCCc1cn2ccsc2n1`?
Yeast life ext: 2; PostGolgi ctrl: -1; PostGolgi yeast: 2; Yeast growth inh: 49*

Screens (PubChem BioAssay)
